The source made the active and inactive calls. No cut-off for these calls is given here.
Legend:
[1] = biological target: Ribosomal protein S6 kinase alpha-3 (Mus musculus, UniProt P18654); test: Inhibition of RSK2 in mouse BAF cells expressing activated FGFR assessed as reduction of YB1 phosphorylation at Ser102 by electochemiluminescence assay; type: cell-based
In short: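 Cellular Ser102-phospho-YB1 ECL immunoassay in mouse BAF cells engineered to express activated FGFR. RIPA lysates are bound overnight at 4 °C to high-bind plates. Plates are blocked 2 h at rt with 10% BSA. Detection uses phospho-Ser102 YB1 antibody (1.3 μg/mL, 2 h rt), then sulfo-tag goat anti-rabbit antibody (0.5 μg/mL, 2 h rt), then MSD read buffer.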

[2] = biological target: Ribosomal protein S6 kinase alpha-3 (Homo sapiens, UniProt P51812)
[3] = biological target: Ribosomal protein S6 kinase alpha-6 (Homo sapiens) (UniProt Q9UK32); test: Binding affinity to DNA-tagged RSK4 N-terminal kinase domain (unknown origin) assessed as level of protein captured on solid support at 10 uM by qPCR analysis relative to control
In short: (§1)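 Competitive binding panel (KinomeScan) run at 10 μM test concentration, 96 kinases in the panel, or 442 in the expanded panel. Results are reported as […], where smaller values mean stronger binding.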

[4] = biological target: Ribosomal protein S6 kinase alpha-2 (Homo sapiens) (UniProt Q15349); test: Binding affinity to DNA-tagged RSK3 N-terminal kinase domain (unknown origin) assessed as level of protein captured on solid support at 10 uM by qPCR analysis relative to control; in short: as §1
[5] = biological target: Serine/threonine-protein kinase PLK1 (Homo sapiens) (UniProt P53350); test: Binding affinity to DNA-tagged PLK (unknown origin) at 10 uM by qPCR analysis; in short: as §1
[6] = biological target: Ribosomal protein S6 kinase alpha-1 (Homo sapiens) (UniProt Q15418); test: Binding affinity to DNA-tagged RSK1 N-terminal kinase domain (unknown origin) assessed as level of protein captured on solid support at 10 uM by qPCR analysis relative to control; in short: as §1
[7] = test system: Caco-2; test: Permeability across human Caco2 cells; type: ADME, cell-based
[8] = Clearance in iv dosed Sprague-Dawley rat; type: ADME, organism-based; conditions: in vivo
In short: (§2)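 Single-dose plasma pharmacokinetics in male Sprague-Dawley rats following intravenous administration.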

[9] = Clearance in rat liver microsomes; type: ADME; conditions: read-out: CLH
[10] = Plasma half life in iv dosed Sprague-Dawley rat; type: ADME, organism-based; in short: as §2
[11] = Volume of distribution at steady state in iv dosed Sprague-Dawley rat; type: ADME, organism-based; conditions: in vivo, read-out: Vdss; in short: as §2

Chain of Ribosomal protein S6 kinase alpha-3 (Mus musculus, UniProt P18654) (P18654 whole entry): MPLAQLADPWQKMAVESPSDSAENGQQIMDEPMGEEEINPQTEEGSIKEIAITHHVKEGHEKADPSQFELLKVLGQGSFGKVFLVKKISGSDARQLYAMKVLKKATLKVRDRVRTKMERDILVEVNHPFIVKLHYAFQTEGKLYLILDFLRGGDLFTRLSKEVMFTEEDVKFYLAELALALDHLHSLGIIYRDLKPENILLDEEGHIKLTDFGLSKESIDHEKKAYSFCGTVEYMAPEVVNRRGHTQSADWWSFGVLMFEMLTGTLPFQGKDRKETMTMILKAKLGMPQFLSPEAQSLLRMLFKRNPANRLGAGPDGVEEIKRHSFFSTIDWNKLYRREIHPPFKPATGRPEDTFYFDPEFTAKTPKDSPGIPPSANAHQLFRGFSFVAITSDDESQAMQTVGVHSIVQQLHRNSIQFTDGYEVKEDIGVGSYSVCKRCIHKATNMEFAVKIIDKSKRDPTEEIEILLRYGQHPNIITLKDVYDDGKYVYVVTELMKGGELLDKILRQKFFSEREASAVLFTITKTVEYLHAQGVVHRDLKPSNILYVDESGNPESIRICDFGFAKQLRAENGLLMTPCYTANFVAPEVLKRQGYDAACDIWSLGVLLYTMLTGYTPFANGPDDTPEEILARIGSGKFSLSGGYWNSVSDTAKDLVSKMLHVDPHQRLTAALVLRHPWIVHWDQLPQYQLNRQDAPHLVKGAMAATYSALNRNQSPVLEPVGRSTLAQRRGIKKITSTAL
Chain of Ribosomal protein S6 kinase alpha-3 (Homo sapiens, UniProt P51812) (P51812 whole entry, the tested form may be a part): as the sequence (P18654 whole entry) above, with G45V counted along it
Chain of Serine/threonine-protein kinase PLK1 (Homo sapiens) (P53350 whole entry, the tested form may be a part): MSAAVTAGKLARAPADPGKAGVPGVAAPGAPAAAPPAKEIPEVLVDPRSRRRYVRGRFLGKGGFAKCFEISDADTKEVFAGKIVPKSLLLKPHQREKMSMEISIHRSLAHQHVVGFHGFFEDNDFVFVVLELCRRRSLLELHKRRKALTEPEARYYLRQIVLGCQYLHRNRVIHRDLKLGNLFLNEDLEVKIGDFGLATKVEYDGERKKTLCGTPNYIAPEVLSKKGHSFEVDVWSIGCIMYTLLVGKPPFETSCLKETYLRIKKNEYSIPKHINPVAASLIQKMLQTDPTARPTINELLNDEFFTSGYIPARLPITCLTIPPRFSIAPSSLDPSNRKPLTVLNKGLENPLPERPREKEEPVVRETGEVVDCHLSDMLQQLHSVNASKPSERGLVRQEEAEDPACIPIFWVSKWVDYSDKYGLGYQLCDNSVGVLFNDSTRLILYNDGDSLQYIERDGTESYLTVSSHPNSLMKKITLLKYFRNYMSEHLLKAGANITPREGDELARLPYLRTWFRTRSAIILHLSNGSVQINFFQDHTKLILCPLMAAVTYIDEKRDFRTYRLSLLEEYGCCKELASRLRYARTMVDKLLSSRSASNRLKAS
Chain of Ribosomal protein S6 kinase alpha-2 (Homo sapiens) (Q15349 whole entry, the tested form may be a part): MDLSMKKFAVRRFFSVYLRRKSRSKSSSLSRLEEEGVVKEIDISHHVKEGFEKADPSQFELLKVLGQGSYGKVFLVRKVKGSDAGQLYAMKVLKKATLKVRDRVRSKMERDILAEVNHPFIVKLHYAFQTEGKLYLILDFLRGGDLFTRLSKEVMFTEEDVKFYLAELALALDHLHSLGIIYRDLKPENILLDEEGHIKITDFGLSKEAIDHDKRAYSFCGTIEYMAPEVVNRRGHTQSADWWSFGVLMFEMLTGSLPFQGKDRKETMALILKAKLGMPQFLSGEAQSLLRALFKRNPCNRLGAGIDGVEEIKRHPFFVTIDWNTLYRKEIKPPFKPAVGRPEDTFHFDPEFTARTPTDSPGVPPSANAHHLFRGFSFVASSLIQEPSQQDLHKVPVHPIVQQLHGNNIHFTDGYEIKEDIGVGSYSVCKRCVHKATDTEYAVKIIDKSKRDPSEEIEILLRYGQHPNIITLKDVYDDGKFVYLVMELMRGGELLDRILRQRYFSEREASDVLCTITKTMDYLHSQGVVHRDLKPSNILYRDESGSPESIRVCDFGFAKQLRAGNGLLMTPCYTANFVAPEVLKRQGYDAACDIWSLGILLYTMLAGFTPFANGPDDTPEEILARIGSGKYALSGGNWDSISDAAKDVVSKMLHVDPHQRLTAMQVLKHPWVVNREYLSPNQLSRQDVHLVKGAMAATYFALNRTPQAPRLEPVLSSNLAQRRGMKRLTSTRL
Chain of Ribosomal protein S6 kinase alpha-6 (Homo sapiens) (Q9UK32 whole entry, the tested form may be a part): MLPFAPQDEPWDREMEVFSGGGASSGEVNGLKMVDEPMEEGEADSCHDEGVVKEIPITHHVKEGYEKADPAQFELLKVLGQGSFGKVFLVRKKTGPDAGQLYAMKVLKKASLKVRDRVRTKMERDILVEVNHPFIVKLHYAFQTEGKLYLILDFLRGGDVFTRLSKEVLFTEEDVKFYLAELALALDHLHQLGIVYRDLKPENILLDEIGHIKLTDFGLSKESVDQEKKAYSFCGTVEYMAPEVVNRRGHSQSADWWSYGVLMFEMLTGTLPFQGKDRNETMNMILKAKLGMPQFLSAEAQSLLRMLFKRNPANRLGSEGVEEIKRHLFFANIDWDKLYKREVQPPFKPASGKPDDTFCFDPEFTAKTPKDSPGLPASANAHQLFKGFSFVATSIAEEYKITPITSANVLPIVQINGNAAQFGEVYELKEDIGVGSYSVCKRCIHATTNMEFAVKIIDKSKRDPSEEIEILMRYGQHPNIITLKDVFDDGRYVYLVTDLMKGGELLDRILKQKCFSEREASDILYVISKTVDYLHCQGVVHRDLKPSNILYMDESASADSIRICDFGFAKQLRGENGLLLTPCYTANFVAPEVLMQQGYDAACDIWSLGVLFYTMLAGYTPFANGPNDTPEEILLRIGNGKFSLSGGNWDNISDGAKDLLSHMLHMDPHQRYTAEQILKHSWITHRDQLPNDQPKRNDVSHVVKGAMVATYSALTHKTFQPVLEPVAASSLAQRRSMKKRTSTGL
Chain of Ribosomal protein S6 kinase alpha-1 (Homo sapiens) (Q15418 whole entry, the tested form may be a part): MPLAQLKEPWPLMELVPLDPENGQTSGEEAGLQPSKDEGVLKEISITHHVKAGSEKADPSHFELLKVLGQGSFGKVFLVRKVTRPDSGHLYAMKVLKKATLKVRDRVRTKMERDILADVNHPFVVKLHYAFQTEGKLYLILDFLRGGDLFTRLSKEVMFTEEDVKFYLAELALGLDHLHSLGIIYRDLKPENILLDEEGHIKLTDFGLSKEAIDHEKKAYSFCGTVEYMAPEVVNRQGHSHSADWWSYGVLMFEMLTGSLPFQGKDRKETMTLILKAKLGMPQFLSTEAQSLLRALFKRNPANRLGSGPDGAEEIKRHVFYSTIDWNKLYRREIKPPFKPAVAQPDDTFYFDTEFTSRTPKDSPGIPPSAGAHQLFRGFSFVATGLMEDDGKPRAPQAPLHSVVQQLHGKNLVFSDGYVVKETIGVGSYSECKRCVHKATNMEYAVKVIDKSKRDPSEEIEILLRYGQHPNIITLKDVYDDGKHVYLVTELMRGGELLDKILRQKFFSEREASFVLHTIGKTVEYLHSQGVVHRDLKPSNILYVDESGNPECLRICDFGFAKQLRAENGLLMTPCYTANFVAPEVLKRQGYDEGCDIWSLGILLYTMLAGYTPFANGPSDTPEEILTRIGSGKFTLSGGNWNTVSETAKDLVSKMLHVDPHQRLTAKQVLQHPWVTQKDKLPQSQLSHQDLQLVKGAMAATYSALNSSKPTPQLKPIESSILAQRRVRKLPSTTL

Row | Compound | EC50 [1] [nM] | IC50 [2] [nM] | further results
1 | Cc1ccc(Nc2cc(-c3ccc(N4CCN(C)CC4)cc3)c(-c3cc(F)c(O)c(F)c3)cn2)cc1 | 690 | 6 | 
2 | Oc1c(F)cc(-c2cnccc2-c2ccc(N3CCOCC3)cc2)cc1F | 210 | 4 | Activity [3]: 0%; Activity [4]: 0.05%; Activity [5]: inactive; Activity [6]: 0%
3 | Cc1ccc(-c2nc(N)ncc2-c2cc(F)c(O)c(F)c2)cc1 | 360 | 10 | 
4 | Oc1c(F)cc(-c2cnccc2-c2cccc(N3CCOCC3)c2)cc1F | 2300 | 18 | 
5 | CC(C)CNc1cc(-c2ccc(N3CCN(C)CC3)cc2)c(-c2cc(F)c(O)c(F)c2)cn1 | 2500 | 22 | 
6 | Oc1c(F)cc(-c2cnccc2-c2ccc(F)cc2)cc1F | 10400 | 94 | 
7 | Oc1c(F)cc(-c2cnccc2C2CCOCC2)cc1F | 2200 | 130 | 
8 | Oc1ccc(-c2ccncc2-c2cc(F)c(O)c(F)c2)cc1 | 6400 | 50 | 
9 | CN1CCN(c2ccc(-c3cc(N)ncc3-c3cc(F)c(O)c(F)c3)cc2)CC1 | 440 | 6 | 
10 | CC(C)c1ccncc1-c1cc(F)c(O)c(F)c1 | > 20000 | 780 | 
11 | Cc1cccc(-c2ccncc2-c2cc(F)c(O)c(F)c2)c1 | 4100 | 32 | 
12 | Oc1c(Cl)cc(-c2cnccc2-c2ccc(F)cc2)cc1Cl | > 20000 | 4800 | 
13 | CC(C)CCN1c2nc(Nc3cc(F)c(O)c(F)c3)ncc2N(C)C(=O)[C@H]1C | 500 |  | Activity [5]: Active
14 | CNC(=O)c1ccc(-c2ccncc2-c2cc(F)c(O)c(F)c2)cc1 | 2100 | 20 | 
15 | CNc1ncc(-c2cc(F)c(O)c(F)c2)c(-c2ccc(C)cc2)n1 | 690 | 13 | 
16 | Oc1ccc(-c2cn[nH]c2-c2ccc(O)cc2)cc1 | 2800 | 24 | permeability [7]: permeable
17 | COc1ccc(-c2ccncc2-c2cc(F)c(O)c(F)c2)cc1 | 1100 | 8 | 
18 | Oc1ccc(-c2[nH]ncc2-c2ccccc2)cc1 | > 20000 | 150 | 

Row | Compound | EC50 [1] [nM] | IC50 [2] [nM] | further results
19 | Oc1ccc(-c2cn[nH]c2-c2cc(F)c(O)c(F)c2)cc1 | 1400 | 6 | 
20 | Oc1c(F)cc(-c2cnccc2-c2ccc(N3CCNCC3)cc2)cc1F | 140 | 6 | 
21 | NCCOc1cccc(-c2ccncc2-c2cc(F)c(O)c(F)c2)c1 | 490 | 4 | 
22 | COc1ccc(-c2ccncc2-c2cc(F)c(O)c(F)c2)cn1 | 5300 | 80 | 
23 | Oc1c(F)cc(-c2cnccc2C2CCNCC2)cc1F | > 20000 | 2100 | 
24 | Nc1n[nH]c(-c2ccc(O)cc2)c1-c1ccccc1 | 3200 | 53 | 
25 | Oc1ccc(-c2cn[nH]c2-c2ccccc2)cc1 | > 20000 | 2500 | 
26 | Oc1ccc(-c2ccncc2-c2ccc(O)cc2)cc1 | 9300 | 180 | permeability [7]: permeable
27 | Oc1c(F)cc(-c2cnccc2-c2cccc(-c3cn[nH]c3)c2)cc1F | 1100 | 5 | 
28 | CC(C)Nc1ncc(-c2cc(F)c(O)c(F)c2)c(-c2ccc(N3CCN(C)CC3)cc2)n1 | 610 | 20 | 
29 | CNc1cc(-c2ccc(N3CCN(C)CC3)cc2)c(-c2cc(F)c(O)c(F)c2)cn1 | 580 | 14 | 
30 | COc1cccc(-c2ccncc2-c2cc(F)c(O)c(F)c2)c1 | 5600 | 46 | 
31 | Oc1c(F)cc(-c2cnccc2-c2ccccc2)cc1F | 4200 | 60 | 
32 | Cc1ccc(-c2nc(NC(C)C)ncc2-c2cc(F)c(O)c(F)c2)cc1 | 1500 | 23 | 
33 | CN1CCN(c2cccc(-c3ccncc3-c3cc(F)c(O)c(F)c3)c2)CC1 | 1100 | 4 | 
34 | Cc1ccc(-c2ccncc2-c2cc(F)c(O)c(F)c2)cc1 | 1600 | 7 | 
35 | CN1CCN(c2ccc(-c3ccncc3-c3cc(F)c(O)c(F)c3)cc2)CC1 | 340 | 5 | clearance [8]: 166 mL/min/kg; microsomal CLint [9]: 170 µL/min/mg; half-life [10]: 13 min; Vd [11]: 1.6 L/kg
